# Assay results collected from several papers.
# pIC50: −log10 of the molar value.
SMILES,organism,test,system,setting,endpoint,result
C#Cc1ccc(C=NNC(=O)c2cc(Br)cc(Br)c2O)c(O)c1,Aspergillus fumigatus,microbial growth,,"48 h, pH 6.5",MIC80,> 16 mg/L
C[C@@H](O)[C@H]1C(=O)N2C(C(=O)O)=C(SCCN=CN)C[C@H]12,Enterococcus faecalis,microbial growth,VRE,drug-resistant strain,MIC,< 1 mg/L
C=C(CN(C(=O)c1c(C(F)F)nn(C)c1F)C1CC1)c1ccc(Cl)cc1Cl,Ustilaginoidea virens,microbial growth,,12 h,EC50,0.0232 mg/L
C#Cc1ccc(C=NNC(=O)c2ccc(Br)c(Br)c2)c(O)c1,Aspergillus fumigatus,microbial growth,,"48 h, pH 6.5",MIC80,> 16 mg/L
O=C(O)c1cn(C2CC2)c2cc(N3CCNCC3)c(F)cc2c1=O,Enterococcus faecalis,microbial growth,VRE,drug-resistant strain,MIC,< 1 mg/L
O=[N+]([O-])NC(=S)NN=Cc1ccc(Br)cc1,Leishmania major,parasite growth,J774.A1,"72 h, intracellular, amastigote",pIC50,3.37
COC(=O)C1=C(C)NC(C)=C(C(=O)OC(C)(C)CN(C)CCC(c2ccccc2)c2ccccc2)C1c1cccc([N+](=O)[O-])c1 (stereo not drawn),Aspergillus fumigatus,"microbial growth, broth dilution",,48 h,MIC,> 250 µM
COc1ccc(C=NNC(=S)N[N+](=O)[O-])cc1OC,Leishmania major,"parasite growth, MTT",,"72 h, promastigote",pIC50,2.92
C#Cc1cccc(O)c1C=NNC(=O)c1ccc(Br)cc1,Aspergillus fumigatus,microbial growth,,"48 h, pH 6.5",MIC80,> 32 mg/L
